# Source: ChEMBL document CHEMBL1122045, “Synthesis and pharmacological evaluation of reduced diastereoisomeric and quaternary ammonium derivatives of calcium antagonistic (methylenedioxy)indenes on the isolated rat aorta” (J Med Chem, 1982)
# Tests used:
# [1] = species: Rattus norvegicus; assay: Evaluated for its potency against norepinephrine (NE) (at a dose level of 10 E-7 M) induced aortic contractions in male Sprague-Dawley rats.; format: functional; conditions: Aorta
# Method in brief: (§1)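 Thoracic aorta segments (2.5 cm) from male Sprague–Dawley rats (250–300 g) were equilibrated 1–1.5 h, then contracted with NE 1×10^-7 M or KCl 40 mM, final bath levels. Compound was added in rising concentrations, up to 30 min per step. Tension was taken as % of pre-drug control, fatigue-adjusted. Per-tissue probit transform with linear regression gave IC50.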
# [2] = species: Rattus norvegicus; assay: Evaluated for its potency (IC 50) against potassium Chloride (KCl) (at a dose level of 40 mM) induced aortic contractions in male Sprague-Dawley rats.; format: functional; conditions: Aorta; method in brief: as §1
IC50 [1],IC50 [2],SMILES
74.1 µM,20.3 µM,CCCCC1=Cc2cc3c(cc2C1N(C)C)OCO3 (stereo not given)
78.2 µM,21.4 µM,CCCC1=Cc2cc3c(cc2C1N(C)C)OCO3 (stereo not given)
382 µM,547 µM,CCCC1=Cc2cc3c(cc2C1[N+](C)(C)C)OCO3 (stereo not given)
128 µM,169 µM,CCCCC1=Cc2cc3c(cc2C1[N+](C)(C)C)OCO3 (stereo not given)
1020 µM,871 µM,CCC[C@@H]1Cc2cc3c(cc2[C@@H]1[N+](C)(C)C)OCO3
281 µM,175 µM,CCCC[C@@H]1Cc2cc3c(cc2[C@@H]1[N+](C)(C)C)OCO3

SMILES,IC50 [1],IC50 [2]
CCC[C@@H]1Cc2cc3c(cc2[C@H]1N(C)C)OCO3,383 µM,98.9 µM
CCCC[C@@H]1Cc2cc3c(cc2[C@H]1N(C)C)OCO3,151 µM,31.1 µM
CCCC[C@@H]1Cc2cc3c(cc2[C@@H]1N(C)C)OCO3,37.9 µM,17.4 µM
CCC[C@@H]1Cc2cc3c(cc2[C@@H]1N(C)C)OCO3,59.4 µM,30 µM
